Usually EC50 stands for the concentration giving half of the maximal effect.

One data set deals with VCaP. Nature of the data set: Downregulation of BRD3 mRNA levels in human VCaP cells at 25 to 2500 nM incubated for 24 hrs by qRT-PCR analysis. Type of data set: functional, cell-based. The conditions noted are these: dose 25-2500 nM. In a few lines:
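VCaP cells grown to 50% confluence, then treated with compound or DMSO (Methods state 16 h, legend states 24 h). Total RNA isolated, cDNA made from 1 µg RNA, SYBR Green qPCR run in triplicate. Expression by ΔΔCt, normalised to GAPDH. Three independent experiments, SEM.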
For orientation: In qPCR the cycle at which signal appears reflects the starting amount.

Data set [1] can be described thus: Cytotoxicity against HFF cells assessed as reduction in cell viability measured after 72 hrs by MTS assay. The class given is toxicity, cell-based. The conditions noted are these: human. Summed up:
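MTS viability assay run in triplicate wells. Serial dilutions in DMSO were given, with DMSO as negative control and doxorubicin as positive control, and incubated 72 h. MTS reagent was added for 2 h and absorbance read at 490 nm. % cytotoxicity = (A_medium − A_treatment)/A_medium × 100. EC50 ± SD was taken from dose-response curves of at least three independent experiments.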
In general terms: Formazan colour is commonly taken as a measure of viable cells.

Calls of active or inactive are those of the source. The rule behind the calls is not given here.

For `CC(=O)OC[C@]12CC[C@H]3[C@@H](C[C@H]4O[C@]45CC=CC(=O)[C@]35C)[C@]1(O)CC[C@@]2(O)[C@@](C)(O)[C@H]1CC(C)=C(C)C(=O)O1`, the result with VCaP was inactive. Also, in data set [1], the EC50 at 72 h is more than 2000 nM.

The values are drawn from ChEMBL document CHEMBL5316292 (J Med Chem, 2023).
